CHOP UPR activ: apoptotic UPR (CHOP) activation. actives 0.34% (n = 330,000). AID 449763. CHO-CHOP luciferase reporter, luminescence; percent of tunicamycin response over DMSO baseline. activation, % at 10 µM;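 active = at 10 µM dose, activation of 40% or more, normalized to positive control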;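 also: 100% = tunicamycin at 10 µg/mL and 0% = DMSO alone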
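assay system = CHO CHOP reporter cells | amount = 500 CHO-CHOP cells per well | buffer or medium = F12 with 10% FBS | incubation = 16-18 h cell attachment, then 6 h compound exposure, 37 °C | detection = luminescence read with Steady-Glo | read-out = percent activation relative to tunicamycin control | controls = tunicamycin high control, DMSO low control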
PfM18AAP inh: PfM18AAP enzyme inhibition. recombinant PfM18AAP, H-Glu-NHMec fluorogenic cleavage. inhibition, % at 7.35 µM. actives 1.2% (n = 290,000);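 active = inhibition above the campaign mean inhibition over all tested compounds plus 3 SD, cut at about 28% in these data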;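 also: 0% = plate median of test compound wells and 100% = 2 mM ZnCl2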
UPR XBP1 act: adaptive UPR (XBP1) activation; CHO-XBP1 luciferase reporter, IRE1-XBP1 UPR activation, luminescence; percent of tunicamycin response, DMSO as zero; activation, % at 20 µM; actives 0.33% (n = 330,000); AID 463104;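 active = versus positive control, 20 µM dose yields 30% or more activation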;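 also: 100% = tunicamycin at 10 µg/mL and 0% = DMSO only wells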
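Material: CHO cell line with stable XBP1 luciferase reporter; buffer or medium: F12 medium containing 10% fetal bovine serum; compound: single point, 20 µM final compound, 1% DMSO; incubation: 6 h treatment, 37 °C; measured by: glow luminescence from Steady-Glo reagent; evaluation: activation, % of tunicamycin; control set: tunicamycin high, DMSO low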
NS3 helicase inh: inhibitors of Hepatitis C virus NS3 helicase; actives 0.56% (n = 290,000); NS3 helicase DNA unwinding, Cy5 molecular beacon fluorescence; inhibition, % at 10.9 µM; AID 1800;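 active = inhibition above the mean of all tested compounds plus 3 SD, set per campaign, cut at about 35% in these data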;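 also: 0% = DMSO wells and 100% = thioflavine S control wells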
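Material: hepatitis C virus NS3 helicase domain fragment enzyme; measured by: Cy5 fluorescence, 0 and 60 min reads; control set: DMSO and thioflavine S; incubation: 60 min unwinding reaction at 25 °C after ATP addition; read-out basis: % inhibition from 60/0 min fluorescence ratio, DMSO 0%, thioflavine S 100%; repeats: singlicate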
CHOP inh: blocks CHOP induction under ER stress; CHO-K1 CHOP-promoter luciferase, tunicamycin-induced, 15-18 h; inhibition, % at 10 µM; actives 3.8% (n = 220,000);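 active = compounds that reduced the stress-induced luciferase reporter signal by more than about 70% of percent inhibition, limit read from the data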;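 also: 0% = tunicamycin plus vehicle and 100% = wells without tunicamycin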
p97 ATPase inh: inhibitors of human p97 ATPase | actives 0.42% (n = 220,000) | recombinant p97 ATPase, Kinase-Glo ATP luminescence, 3 h | P55072 | inhibition, % at 8 µM; in the data active = inhibition above about 15%;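 also: 0% = DMSO vehicle and 100% = wells lacking enzyme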
An asterisk follows results filed as active; / = no result shown. This is a sample that favours compounds with a hit; in the whole collection about 4.5% have one here.

SMILES	CHOP UPR activ	PfM18AAP inh	UPR XBP1 act	NS3 helicase inh	CHOP inh	p97 ATPase inh
CCOC(=O)c1cc2sccc2n1CC(=O)N1CCc2ccccc21	-2.1	3.0	-3.6	-0.4	74.1*	4.8
O=C(/C(Cl)=C/Nc1ccc(Br)cn1)C(F)(F)F	1.0	-7.5	8.2	-8.1	86.6*	3.4
Cc1ccc(N(CC(O)CON=C2c3ccccc3-c3ccccc32)S(C)(=O)=O)cc1 (configuration not stated)	-0.8	-1.0	-2.7	-22.3	91.1*	-6.9
CCCc1nc(-c2cc3ccc(C)cc3[nH]c2=O)no1	1.3	3.2	2.6	-6.2	-6.2	1.2
Cc1ccc([C@@H]2[C@@H]3C(=O)N(c4ccccc4)C(=O)[C@@H]3[C@]3(C)C(=O)N(Cc4ccc(-c5ccccc5)cc4)CC(=O)N23)o1	2.1	-15.3	-1.4	-15.2	/	/
O=C(O)c1ccc(C(=O)C(=O)c2ccccc2)cc1	2.4	8.0	0.0	14.1	7.0	-5.0
CCc1c(C)nc(SCC(=O)NNC(=O)Cc2ccc(OC)cc2)[nH]c1=O	-0.6	29.0*	0.0	22.8	-5.1	-2.0
COC(=O)c1ccc2c(=O)[nH]c(COC(=O)c3c(-c4ccccc4Cl)noc3C)nc2c1	0.1	/	-5.2	/	/	/
CCCOc1ccc(CNC(=S)NCc2ccc(OC(C)C)cc2)cc1	-2.2	-0.2	-3.8	-23.7	82.1*	3.2
COc1cc(C)nc(OCCNC(=O)COc2ccc(Cl)cc2C)n1	-1.5	-4.4	-1.2	-4.3	29.5	0.3
Cc1ccc(C(O)(C(=O)NNc2ccccn2)c2ccc(C)cc2)cc1	-0.2	9.6	-4.2	-8.1	28.5	1.1
O=C(NC1CCCCCC1)C1CC(=O)N(c2ccc(Cl)cc2)C1 (configuration not stated)	3.2	-5.1	4.7	8.4	/	/
CCOC(=O)c1c(C)n(C)c2cc(-c3ccc(C)cc3)c(O)cc12	-0.4	-7.7	-0.1	3.4	81.0*	3.1
CCOP(=O)(OCC)c1nc(-c2cccc3ccccc23)oc1NCc1ccccc1	-1.2	-8.1	0.7	-9.8	77.4*	-1.0
CCOc1ccc(NC(=O)N2CCC(C(N)=O)(N3CCCCC3)CC2)cc1	-1.1	28.4*	-0.9	-0.1	17.9	-1.3
CN1CCN(CCNC(=O)c2ccc3nc(-c4ccc(F)cc4)c(-c4ccc(F)cc4)nc3c2)CC1	0.3	4.4	3.5	-86.5	/	/
Cc1ccc(S(=O)(=O)c2c(C)nn(C(C)(C)C)c2OC(=O)C2CCCC2)cc1	-0.1	1.6	-0.5	-17.1	76.8*	-3.8
O=C(NCCCn1ccnc1)C(Cc1ccccc1)N1C(=O)c2ccccc2C1=O (configuration not stated)	0.0	29.5*	0.9	-1.9	5.3	-4.8
Cc1ccccc1NC(=O)CON=C(N)c1ccccc1	-0.4	/	-1.2	/	/	/
Cc1cc(C)cc(NS(=O)(=O)c2ccc3c(c2)c(=O)n(C)c(=O)n3C)c1	-0.8	-5.0	-4.0	-5.9	92.6*	2.8
O=C(Nc1ccc(-c2nc3ccccc3o2)cc1)c1cc(-n2cnnc2)ccc1Cl	5.3	-7.6	4.8	-4.8	44.5	7.1
O=C(COc1c(F)c(F)c(C(F)(F)F)c(F)c1F)Nc1ccc(N2CCOCC2)c(Cl)c1	-2.9	3.7	-3.3	-7.2	84.9*	-7.3
N=C1S/C(=C\c2cccc3ccccc23)C(=O)N1c1ccc(F)cc1	2.0	4.0	4.1	-4.4	98.7*	2.1
O=C(NCC(c1ccco1)N1CCOCC1)c1c(F)cccc1F (configuration not stated)	1.7	/	-1.0	/	/	/
O=c1c2cc(N3CCOCC3)ccc2[nH]c(=S)n1Cc1ccccc1Cl	0.8	1.6	4.6	0.5	-8.5	3.4
SMILES	CHOP UPR activ	PfM18AAP inh	UPR XBP1 act	NS3 helicase inh	CHOP inh	p97 ATPase inh
C/C(=N\N)c1c(-c2ccccc2)c2cc(C)ccc2[nH]c1=O	0.4	0.8	0.2	-6.9	-1.2	-1.1
Cc1cccc(C(=O)Nc2ccc(C(=O)/C=C/c3cccnc3)cc2)c1	/	-6.7	/	-10.6	-56.3	4.6
CC(C)(CO)CN1CCC(n2nccc2NC(=O)C2CCCC2)CC1	2.2	-9.6	-2.2	0.8	/	/
C/C(=C\C(=O)c1ccc(C)cc1)Nc1cccc(O)c1	0.9	25.6	0.5	-1.2	93.7*	2.6
Cc1ccc(N2C(=O)C3C4C=CC(CNC(=S)N5CCN(c6cccc(C)c6)C(C)C5)(O4)C3C2=O)cc1 (configuration not stated)	11.7	-0.4	13.2	11.7	92.4*	-1.3
COc1cc(Cl)c(C)cc1NC(=O)COc1ccc(C)nc1[N+](=O)[O-]	7.2	/	5.4	/	/	/

Compound activity from PubChem BioAssay.
